The source of these data is ChEMBL document CHEMBL5321288, “Proteolytically Stable Diaza-Peptide Foldamers Mimic Helical Hot Spots of Protein-Protein Interactions and Act as Natural Chaperones” (J Med Chem, 2023).

For data set [1], the target named is Amyloid-beta precursor protein (Homo sapiens) (UniProt P05067). The data set is described as follows: Inhibition of Amyloid beta (1 to 42) (unknown origin) aggregation assessed as extension of time of the half aggregation at 10 to 1 ratio of compound to amyloid beta (1 to 42) incubated for 48 hrs fluorescence-detected ThT-binding assay. Also on record: scale not given: the % may be the effect or the level left.
Chain of Amyloid-beta precursor protein (Homo sapiens) (P05067 whole entry): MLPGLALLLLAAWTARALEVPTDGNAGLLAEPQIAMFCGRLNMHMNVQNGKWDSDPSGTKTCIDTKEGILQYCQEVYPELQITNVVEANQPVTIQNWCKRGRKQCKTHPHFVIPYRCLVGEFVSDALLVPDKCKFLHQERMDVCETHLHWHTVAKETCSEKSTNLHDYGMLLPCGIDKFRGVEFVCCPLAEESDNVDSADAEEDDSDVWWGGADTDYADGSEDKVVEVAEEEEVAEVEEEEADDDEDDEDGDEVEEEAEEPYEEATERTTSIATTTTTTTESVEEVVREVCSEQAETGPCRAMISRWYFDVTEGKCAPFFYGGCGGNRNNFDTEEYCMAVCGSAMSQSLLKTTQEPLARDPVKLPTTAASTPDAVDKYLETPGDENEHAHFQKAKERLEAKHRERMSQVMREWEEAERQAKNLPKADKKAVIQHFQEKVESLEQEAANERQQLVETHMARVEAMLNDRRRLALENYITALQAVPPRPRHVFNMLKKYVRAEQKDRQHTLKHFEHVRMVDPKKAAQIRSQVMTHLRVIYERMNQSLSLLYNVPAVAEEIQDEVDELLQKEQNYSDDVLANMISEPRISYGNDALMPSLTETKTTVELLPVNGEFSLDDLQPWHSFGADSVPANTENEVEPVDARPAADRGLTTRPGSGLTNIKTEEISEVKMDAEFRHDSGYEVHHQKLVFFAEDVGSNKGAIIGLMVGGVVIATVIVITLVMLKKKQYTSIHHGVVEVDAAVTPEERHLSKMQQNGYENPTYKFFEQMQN

For data set [2] the target is unchanged. The data set is described as follows: Inhibition of Amyloid beta (1 to 42) (unknown origin) aggregation assessed as reduction in experimental fluorescence platea at 10 to 1 ratio of compound to amyloid beta (1 to 42) incubated for 48 hrs fluorescence-detected ThT-binding assay. On the set-up: scale not given: the % may be the effect or the level left.
Data set [3] addresses T1, Islet amyloid polypeptide (Homo sapiens) (UniProt P10997).
T1 sequence (whole entry): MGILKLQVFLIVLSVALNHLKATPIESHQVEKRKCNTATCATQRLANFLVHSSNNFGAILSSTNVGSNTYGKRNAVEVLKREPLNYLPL
The data set is described as follows: Inhibition of hIAPP aggregation assessed as ThT fluorescence intensity at 10 to 1 ratio of compound to hIAPP by ThT fluorescence spectroscopy.

Data set [4] has as its target Amyloid-beta precursor protein (Homo sapiens) (UniProt P05067). The experiment in a line: Inhibition of Amyloid beta (1 to 42) (unknown origin) fibril formation assessed as decrease in factor of rate constants of secondary nucleation(k2)/elongation(K+) at 10 to 1 ratio of compound to amyloid beta (1 to 42) incubated for 48 hrs ThT assay.
Data set [5] shares this target. The data set is described as follows: Inhibition of Amyloid beta (1 to 42) (unknown origin) fibril formation assessed as decrease in factor of rate constants of secondary nucleation(k2)/elongation(K+) at 1 to 1 ratio of compound to amyloid beta (1 to 42) incubated for 48 hrs ThT assay.
Data set [6] is described as follows: Apparent permeability of the compound in apical to basolateral side in rat blood-brain barrier model at 10 uM. The format is ADME, tissue-based. The note with it: not told. The method in brief: (§1)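 Rat in vitro BBB model; peptide applied at 5 or 10 μM, co-incubated with Lucifer yellow as integrity standard, solutions in low-binding tubes. Transport measured apical-to-basal and basal-to-apical, in triplicate. Apical and basal samples quantified by LC-MS/MS to give apparent permeability (Papp).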

Data set [7] is filed under the species Homo sapiens. The data set is described as follows: Inhibition of Amyloid beta (1 to 28) (unknown origin) fibril formation assessed as ratio of alpha-helical to beta strand at 125 uM measured upto 5 hrs by CD spectra analysis (reference value: 0.39). The gist of the method:
(§2)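 CD at 25 °C, 195–250 nm, 0.1 cm cell, 50 nm/min, 0.1 nm resolution, five scans averaged. Aβ1-42 or Aβ1-28 at 25 μM with inhibitor at 125 μM, spectra taken at time points up to 5 h. Buffer or inhibitor spectrum subtracted, then smoothing. Secondary structure from 200–250 nm by BeStSel deconvolution.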

Data set [8] is described as follows: Cytotoxicity against rat brain endothelial cells assessed as viability at 1 to 100 ug/ml measured after 1 hr by MTT assay. The format is toxicity, cell-based. The note with it: endothelial cell, dose 1-100 µg/ml.
A short description of data set [9]: Plasma stability in human plasma assessed as degraded peptide at 1 uM measured after 2 hrs by UPLC-MS/MS analysis. The format is ADME, cell-free. The gist of the method: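 Compound at 1 μM in human plasma at 37 °C, duplicate. Sampled at 0, 15, 30, 45, 60 and 120 min. Analysed by reversed-phase UPLC, C18 at 40 °C, 4 min gradient of 0.1% formic acid in water/acetonitrile.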

In data set [10] the target is Amyloid-beta precursor protein (Homo sapiens) (UniProt P05067). The data set is described as follows: Inhibition of Amyloid beta (1 to 42) (unknown origin) fibril formation assessed as decrease in parallel beta sheet content at 125 uM measured upto 5 hrs by CD analysis. The method in brief:
as §2

A short description of data set [11]: Apparent permeability of the compound in apical to basolateral side in rat blood-brain barrier model at 5 uM. Format: ADME, tissue-based. The note with it: not told. The gist of the method:
as §1

The source made the active and inactive calls. No cut-off for these calls is given here. Starred links: 1 amine or outer side, 2 acyl side, 3 side chain; linkers in the order of their positions; H or OH if unused. Non-standard residues stand in square brackets, D forms with d. Residues, ends and D or L forms follow the SMILES beside them. *: point of attachment. X3 = C[C@H](O)CN(N[*:1])C(=O)NN(CCCCN)C(=O)[*:2]; X2 = CC(C)CN(NC(=O)N(C)N[*:1])C(=O)[*:2]; X1 = C[C@H](O)CN(N)C(=O)NN(CCCCN)C(=O)*

For the compound `CC(=O)NN(C[C@H](C)O)C(=O)NN(CCCCN)C(=O)N[C@@H](CO)C(=O)NN(Cc1ccc(O)cc1)C(=O)NN(CCc1c[nH]c2ccccc12)C(=O)N[C@@H](CCCCN)C(=O)NN(C)C(=O)NN(CC(C)C)C(=O)NCC(N)=O`, the Activity in data set [1] came to 42%; in [2], 41%.

For the compound `CC(=O)NN(C[C@H](C)O)C(=O)NN(CCCCN)C(=O)N[C@@H](CO)C(=O)NN(Cc1ccc(O)cc1)C(=O)NN(CCc1c[nH]c2ccccc12)C(=O)N[C@@H](CCCCN)C(=O)N[C@@H](C)C(=O)N[C@@H](CC(C)C)C(=O)NCC(N)=O`, the Activity in data set [1] amounted to 72%; in [2], 62%.

On to `CC(=O)N[C@H](C(=O)N[C@@H](CCCCN)C(=O)N[C@@H](CO)C(=O)NN(Cc1ccc(O)cc1)C(=O)NN(CCc1c[nH]c2ccccc12)C(=O)N[C@@H](CCCCN)C(=O)NN(C)C(=O)NN(CC(C)C)C(=O)NCC(N)=O)[C@@H](C)O`, for which the Activity in data set [1] was found to be 34%; in data set [2], 55%.

Turning to `CC(=O)N[C@H](C(=O)N[C@@H](CCCCN)C(=O)N[C@@H](CO)C(=O)NN(Cc1ccc(O)cc1)C(=O)NN(CCc1c[nH]c2ccccc12)C(=O)N[C@@H](CCCCN)C(=O)N[C@@H](C)C(=O)N[C@@H](CC(C)C)C(=O)NCC(N)=O)[C@@H](C)O`, the Activity in data set [1] was 102%; in data set [2], 56%.

As to `CC(=O)N[C@H](C(=O)N[C@@H](CCCCN)C(=O)N[C@@H](CO)C(=O)N[C@@H](Cc1ccc(O)cc1)C(=O)N[C@@H](Cc1c[nH]c2ccccc12)C(=O)N[C@@H](CCCCN)C(=O)NN(C)C(=O)NN(CC(C)C)C(=O)NCC(N)=O)[C@@H](C)O` (Ac-TKSYWK[X2]G-NH2), the Activity amounted to 59% in data set [1] and 30% in data set [2].

As to `CC(=O)NN(C[C@H](C)O)C(=O)NN(CCCCN)C(=O)N[C@@H](CO)C(=O)N[C@@H](Cc1ccc(O)cc1)C(=O)N[C@@H](Cc1c[nH]c2ccccc12)C(=O)N[C@@H](CCCCN)C(=O)N[C@@H](C)C(=O)N[C@@H](CC(C)C)C(=O)NCC(N)=O` (Ac-[X3]SYWKALG-NH2), the Activity in data set [1] worked out at 107%; in [2] it was 36%.

Turning to `CC(=O)NN(C[C@H](C)O)C(=O)NN(CCCCN)C(=O)N[C@@H](CO)C(=O)N[C@@H](Cc1ccc(O)cc1)C(=O)N[C@@H](Cc1c[nH]c2ccccc12)C(=O)N[C@@H](CCCCN)C(=O)NN(C)C(=O)NN(CC(C)C)C(=O)NCC(N)=O` (Ac-[X3]SYWK[X2]G-NH2), the Activity came out at 30% in [1] and 41% in data set [2]. Moreover, the inhibition result in data set [3] was “inactive”.

On to `CC(C)CN(NC(=O)N(C)NC(=O)[C@H](CCCCN)NC(=O)[C@H](Cc1c[nH]c2ccccc12)NC(=O)[C@H](Cc1ccc(O)cc1)NC(=O)[C@H](CO)NC(=O)[C@H](CCCCN)NC(=O)[C@@H](N)[C@@H](C)O)C(=O)NCC(N)=O` (H-TKSYWK[X2]G-NH2), for which the Activity in data set [1] came to 36%; in data set [2] it was 60%.

Turning to `CC(C)C[C@H](NC(=O)[C@H](C)NC(=O)[C@H](CCCCN)NC(=O)[C@H](Cc1c[nH]c2ccccc12)NC(=O)[C@H](Cc1ccc(O)cc1)NC(=O)[C@H](CO)NC(=O)N(CCCCN)NC(=O)N(N)C[C@H](C)O)C(=O)NCC(N)=O` (X1-SYWKALG-NH2), the Activity was 193% in data set [1] and 54% in data set [2]. The inhibition entry in [3] is “inactive”.

Turning to `CC(C)CN(NC(=O)N(C)NC(=O)[C@H](CCCCN)NC(=O)[C@H](Cc1c[nH]c2ccccc12)NC(=O)[C@H](Cc1ccc(O)cc1)NC(=O)[C@H](CO)NC(=O)N(CCCCN)NC(=O)N(N)C[C@H](C)O)C(=O)NCC(N)=O` (X1-SYWK[X2]G-NH2), the Ratio worked out at 1e+09 in [4], 10 in data set [5] and 2.16 in data set [7]. The Activity was 254% in data set [1], 57% in data set [2] and “Non-Toxic” in [8]. Besides, in data set [6], the Papp A→B at 10 µM came out at 0.677 ×10⁻⁶ cm/s. Moreover, the inhibition entry in [3] is “inactive”. Moreover, in data set [9], the metabolised at 2 h, 1 µM was determined as 6%. Further, the inhibition entry in data set [10] is “Active”. The Papp A→B at 5 µM in [11] came to 0.839 ×10⁻⁶ cm/s.

For the compound H-TKSYWKALG-NH2, the Ratio in data set [4] stood at 100; in data set [7], 0.66. Further, the Activity in data set [1] is 209%; in data set [2] it was 59%. In addition, the inhibition entry in data set [5] and in data set [3] was “inactive” each time. Also, in data set [9], the metabolised at 2 h, 1 µM was 99%. In addition, in [10], the inhibition result was “Active”.
